Bioassay records: PubChem, several laboratories
In the library only some 1.2% were active in any assay of this set; here they are far more common.
TNAP act hi DEA = TNAP activators at high phosphate acceptor level, primary screen, biochemical, luminescence, uHTS | Alkaline phosphatase, tissue-nonspecific isozyme (Homo sapiens), P05186 | purified TNAP, CDP-star luminescence, 1 M DEA, 30 min; stronger effect = higher value; 0 = EDTA background, 1 = DMSO-only activity | activation factor at 20 µM | 200,000 tested, under 10 active | AID 1136, 2008;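 active = activation factor at least 2 at 20 µM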
Target sequence (P05186 whole entry, looked up): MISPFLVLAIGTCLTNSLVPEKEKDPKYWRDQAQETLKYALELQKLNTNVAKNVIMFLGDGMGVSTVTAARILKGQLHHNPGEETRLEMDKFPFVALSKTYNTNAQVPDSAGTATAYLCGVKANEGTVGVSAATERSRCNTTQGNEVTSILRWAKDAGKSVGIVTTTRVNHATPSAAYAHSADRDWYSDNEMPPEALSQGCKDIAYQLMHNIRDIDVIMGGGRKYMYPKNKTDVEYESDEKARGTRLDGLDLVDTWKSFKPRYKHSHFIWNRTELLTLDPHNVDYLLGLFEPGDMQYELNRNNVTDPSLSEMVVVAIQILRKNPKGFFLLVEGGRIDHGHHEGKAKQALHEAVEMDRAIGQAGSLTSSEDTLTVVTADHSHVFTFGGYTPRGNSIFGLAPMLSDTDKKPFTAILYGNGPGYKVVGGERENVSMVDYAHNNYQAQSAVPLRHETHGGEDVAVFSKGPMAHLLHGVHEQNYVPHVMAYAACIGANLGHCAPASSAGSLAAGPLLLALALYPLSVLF
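system = human TNAP | amount = enzyme diluted 1/800 final | reagent = 100 µM CDP-star substrate | signal = luminescent substrate turnover signal | dosing = one dose, 20 µM | benchmarks = EDTA negative control, DMSO positive control | measure = activation factor | timing = 30 min reaction, room temperature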
TNAP inh hiacc = human TNAP enzyme inhibitors, primary screen, biochemical, luminescent, high phosphate acceptor level, uHTS. 0.03% of 200,000 active. Alkaline phosphatase, tissue-nonspecific isozyme (Homo sapiens), P05186. purified TNAP, CDP-star luminescence, 1 M DEA. AID 1135, 2008. inhibition, % at 20 µM;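 active = over 50% inhibition of tissue-nonspecific alkaline phosphatase at 20 µM in the single-dose screen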;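 also: plate controls were DMSO wells for no effect and EDTA-quenched wells as full inhibition for full effect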
Insulin prom inh = inhibitors of insulin promoter-driven GFP, primary screen, imaging, TRM-6 cells, eGFP reporter, cell count | reporter expression induced with tamoxifen | inhibition, % at 2 µM | 0.9% of 130,000 active | AID 1273, 2008;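 active = inhibition above the mean plus 3 SD, with well images judged a real hit on visual review, cut at about 60% in these data, passing the limit was not always enough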
Efa HMGR inh = inhibitors of E. faecalis class II HMGR, primary screen, biochemical, Enterococcus faecalis; HMG-CoA reductase (Enterococcus faecalis, mvaE); purified E. faecalis HMGR, NADPH absorbance 340 nm kinetic; inhibition, % at 10 µM; 0.41% of 190,000 active;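 active = inhibition above a set limit, the median over all tested compounds plus 3 SD, cut at about 9.5% in these data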;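 also: enzyme runs in reverse so mevalonate oxidation gives rising NADPH absorbance; 0% = complete reaction with DMSO and 100% = background rate lacking mevalonate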
TNAP inh no acc = human TNAP enzyme inhibitors, primary screen, biochemical, luminescent, no phosphate acceptor, uHTS; Alkaline phosphatase, tissue-nonspecific isozyme (Homo sapiens), P05186; purified TNAP, CDP-star luminescence, 30 min; inhibition, % at 20 µM; 0.26% of 200,000 active;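 active = tissue-nonspecific alkaline phosphatase inhibition above about 50% at 20 µM in the single-dose screen, limit read from the data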;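 also: 0% = DMSO negative control and 100% = EDTA positive control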
* hit, by the source's call.

CCc1nnc2c3cnn(-c4ccccc4)c3ncn12 was read as TNAP act hi DEA 1, TNAP inh hiacc 4, Insulin prom inh 78*, Efa HMGR inh 0 and TNAP inh no acc 53*.
`O=C(CSc1ncccn1)NC(=O)c1ccccc1` gave TNAP act hi DEA 1, TNAP inh hiacc 2, Insulin prom inh -7, Efa HMGR inh -2 and TNAP inh no acc -12.
CCCC(=O)NC(=S)Nc1ccc(Cl)cn1 was read as TNAP act hi DEA 1, TNAP inh hiacc -2, Insulin prom inh 83*, Efa HMGR inh 29* and TNAP inh no acc -10.
For Nc1nc(CN2CCCCCC2)nc(Nc2ccccc2)n1 the results were TNAP act hi DEA 1, TNAP inh hiacc -3, Insulin prom inh 89*, Efa HMGR inh -7 and TNAP inh no acc -9.
For CC(C)(C)NC(=O)C1CCN(S(=O)(=O)c2cccc(C(F)(F)F)c2)CC1 the results were TNAP act hi DEA 1, TNAP inh hiacc 0, Efa HMGR inh -2 and TNAP inh no acc 4.
O=C(COc1cccc(F)c1)N1c2ccccc2Sc2ccccc21 was read as TNAP act hi DEA 1, TNAP inh hiacc -5, Insulin prom inh 79*, Efa HMGR inh -1 and TNAP inh no acc -10.
Screening COc1cc(OC)cc(C(=O)NC(=S)Nc2ccc3c4c(cccc24)CC3)c1 returned TNAP act hi DEA 0.9, TNAP inh hiacc 5, Insulin prom inh -41, Efa HMGR inh 4 and TNAP inh no acc -9.
COc1ccc(-c2nc(N3CCCC3)[nH]c(=O)c2C#N)cc1 was read as TNAP act hi DEA 1, TNAP inh hiacc 0, Insulin prom inh 0, Efa HMGR inh -2 and TNAP inh no acc -8.
O=C(Nc1ccc2c(c1)C(=O)N(c1ccccc1)C2=O)C1CCCO1 (stereo unspecified) was read as TNAP act hi DEA 1, TNAP inh hiacc -2, Insulin prom inh -81, Efa HMGR inh 12* and TNAP inh no acc -10.
CN(C(=O)c1c(Br)cnn1C)C12CC3CC(CC(C3)C1)C2 was read as TNAP act hi DEA 1, TNAP inh hiacc 0, Insulin prom inh 39, Efa HMGR inh -1 and TNAP inh no acc -16.
Screening O=C(c1cncc(Br)c1)N1CCc2ccccc2C1 returned TNAP act hi DEA 1, TNAP inh hiacc -4, Insulin prom inh 86*, Efa HMGR inh -2 and TNAP inh no acc -9.
Screening CC1CC1C(=O)OCC(=O)NC(=O)NC12CC3CC(CC(C3)C1)C2 (stereo unspecified) returned TNAP act hi DEA 1, TNAP inh hiacc -2, Insulin prom inh 100*, Efa HMGR inh -1 and TNAP inh no acc -11.
Screening O=C(/C=C/c1ccc(N2CCCCC2)c([N+](=O)[O-])c1)c1ccc(O)cc1 returned TNAP act hi DEA 0.8, TNAP inh hiacc 21, Insulin prom inh 83*, Efa HMGR inh -8 and TNAP inh no acc 15.
`C=CCNc1ncnc2c1[nH]c1ccc(Cl)cc12` gave TNAP act hi DEA 1, TNAP inh hiacc -3, Insulin prom inh 93*, Efa HMGR inh -2 and TNAP inh no acc -10.
Screening COc1ccc(OC)c(S(=O)(=O)Nc2cnc3ccccc3c2)c1 returned TNAP act hi DEA 0.2, TNAP inh hiacc 82*, Insulin prom inh -11, Efa HMGR inh -1 and TNAP inh no acc 94*.
COc1ccc(S(=O)(=O)N/N=C(/C)c2ccc(Cl)cc2)cc1 was read as TNAP act hi DEA 1, TNAP inh hiacc -5, Insulin prom inh -3, Efa HMGR inh 1 and TNAP inh no acc -11.
Screening O=C(CCc1nc2ccccc2s1)OCc1ccccc1F returned TNAP act hi DEA 1, TNAP inh hiacc -2, Efa HMGR inh 2 and TNAP inh no acc -10.
For COCCn1c(-c2ccccc2Cl)nc2c(c(=O)c3ccccc3n2C)c1=O the results were TNAP act hi DEA 1, TNAP inh hiacc 2, Insulin prom inh 44, Efa HMGR inh -2 and TNAP inh no acc -17.
COc1ccc(-c2cc(N3C(=O)Nc4ccccc4N3O)n[nH]2)cc1 was read as TNAP act hi DEA 1, TNAP inh hiacc 2, Efa HMGR inh 0 and TNAP inh no acc 75*.
For Cc1cc(-c2csc(NC(=O)c3ccc(C#N)cc3)n2)c(C)n1Cc1ccccc1 the results were TNAP act hi DEA 1, TNAP inh hiacc -2, Efa HMGR inh -5 and TNAP inh no acc -12.
Screening Cc1ccc(OCC(=O)N2CCN(C(=O)c3ccco3)CC2)cc1 returned TNAP act hi DEA 1, TNAP inh hiacc 0, Efa HMGR inh 2 and TNAP inh no acc -4.
For CCCCC1C2=C(CC(C)(C)CC2=O)OC2=C1C(=O)CC(C)(C)C2 the results were TNAP act hi DEA 1, TNAP inh hiacc -3, Efa HMGR inh -15 and TNAP inh no acc -15.
`Nc1nc(-c2ccc(Cl)cc2)nnc1-c1ccc(Br)cc1` gave TNAP act hi DEA 1, TNAP inh hiacc -4, Efa HMGR inh -3 and TNAP inh no acc -1.
COc1ccc(Cl)cc1-c1nc(-c2ccc(NC(=O)c3cccs3)cc2)no1 was read as TNAP act hi DEA 1, TNAP inh hiacc 0, Insulin prom inh -53, Efa HMGR inh -10 and TNAP inh no acc 22.
COC(=O)CNC(=O)c1cc(OC)cc(OC)c1 was read as TNAP act hi DEA 1, TNAP inh hiacc -4, Efa HMGR inh 18* and TNAP inh no acc -7.
`Cc1ccc(NC(=O)Cn2cccc2)cc1Cl` gave TNAP act hi DEA 1.1, TNAP inh hiacc -9, Insulin prom inh -121, Efa HMGR inh 1 and TNAP inh no acc -5.
Cc1nnc(NC(=O)CSc2nnc(Cc3ccccc3)n2-c2ccccc2)s1 was read as TNAP act hi DEA 1, TNAP inh hiacc -3, Insulin prom inh inactive, Efa HMGR inh -4 and TNAP inh no acc -11.
Screening CC(=O)NC1C(OCc2ccccc2)OC2COC(C)(C)OC2C1O (stereo unspecified) returned TNAP act hi DEA 1, TNAP inh hiacc -1, Efa HMGR inh -5 and TNAP inh no acc -1.
Screening Cc1ccnc(NC(=O)Cn2cc([N+](=O)[O-])cn2)c1 returned TNAP act hi DEA 1, TNAP inh hiacc -3, Insulin prom inh 47, Efa HMGR inh -3 and TNAP inh no acc -4.
For CCOC(=O)Nc1ccc2c(c1)N(C(=O)N1CCN(C)CC1)c1ccccc1CC2 the results were TNAP act hi DEA 1.1, TNAP inh hiacc -6, Efa HMGR inh 13* and TNAP inh no acc -8.
Screening O=C(NCC1CCCO1)c1ccccn1 (stereo unspecified) returned TNAP act hi DEA 1, TNAP inh hiacc -2, Insulin prom inh 75*, Efa HMGR inh -1 and TNAP inh no acc -9.
